Results reported in the RNAGym collection of RNA variant scans (doi:10.1126/science.aae0568).
Variants at the floor of the assay were thinned out.

B1: tRNA (parent)
chain: GUUCCGUUGGCGUAAUGGUAACGCGUCUCCCUCCUAAGGAGAAGACUGCGGGUUCGAGUCCCGUACGGAACG

Variants of: B1
Test: yeast fitness relative to wild type (ratio to wild type); higher = fitter; tRNA-Arg(CCU), competitive growth, 37 C, YPD
Method in brief: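 Variants of the tRNA-Arg(CCU) gene were chemically synthesised with a 3% per-site mutation rate across 69 sites and placed at the native genomic locus in Saccharomyces cerevisiae. Six parallel replicates of the pooled strains were competed in YPD at 37°C for 24 hours, and gene amplicons from the start and end populations were read by 100-nucleotide paired-end sequencing. Darwinian fitness relative to wild type was derived from changes in genotype frequencies. Genotypes required ≥ 100 starting reads, and estimates < 0.5 were set to 0.5.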

Row | Variant | yeast fitness
1 | GUUCCGUUGGCGUAAUAGUAACGCGUCUCCCUCCUGAGGAGAAAACCGCGGGUUCGAGUCCCGUACGGAUCG | ≤ 0.5
2 | GUUCCGUUGGCGUAAUAGUAAUGCGUCUCCCACUUAGGGUGAAGACUGCGGGUUCGAGUCCCGUACGGUACG | ≤ 0.5
3 | GUUCCGUUGGCGUAAUAGUAACGCGUCUCCCUCCUAAGGAGAAGACUGCGGGUUCGAGUCCCGUCCGGAACG | 0.733
4 | GUUCCGUUGGCGUAAUAGUAACGCGUCUCCCUCCUAAGGAGAAGACUGCGGGUUCGAGUCCCGUGCGGAACG | 0.884
5 | GUUCCGUUGGCGUAAUAGUAACGCGUCUCCCUCCUAAGGGGAAGACUGCGGGUUCGAGUCCCGUACGGAACG | 0.722
6 | GUUCCGUUGGCGUAAUAGUAAUGCGUCCCCCUCCUAAGGAGAAGACUGCGGGUUCGGGUCUCGUACGGUACG | ≤ 0.5
7 | GUUCCGUUGGCGUAAUAGUAAAGCGUCUCCCUCCUAAGGAGAAGCCUGCGGGUUCGAGUCCCCUAUGGAACG | ≤ 0.5
8 | GUUCCGUUGGCGUAAUAGUAACGCGUCUCCCUCCUACGGAGAAGACUGCGGGUAAGAGUCCCGUAGGGAACG | ≤ 0.5
9 | GUUCCGUUGGCGUAAUAGUAACGCGUCUCCCUCCUAAGGAGCAGACUGCGGGUUCGAGUCCCGUGCGGAACG | ≤ 0.5
10 | GUUCCGUUGGCGUAAUAGUAACGCGUCUCCCUCCUAAGGAGAAGACUGCGGGUUCGCGUCCCGUACGGAACG | 0.581
11 | GUUCCGUUGGCGUAAUAGUAACGCGUCUCCCUCCUAAGGAGUAGACUGCGGGUUCGUGUCCCGUACGGAACG | ≤ 0.5
12 | GUUCCGUUGGCGUAAUAGUAAGGCGUCUUCCUCCUAAGGAGAAGACUGCGGGUUCGAGUCCCGUACGGAACG | ≤ 0.5
13 | GUUCCGUUGGCGUAAUAGUAACGCGUCUCCCUCCUAAGGAGAAGACUGCGGGUUCGAGUCCCGUACGGUACG | 0.809
14 | GUUCCGUUGGCGUAAUAGUAACGCGUCUCCCUCCUAGGGAGACGACUGCGGGUUCGAGUCCCGUACGGAACG | ≤ 0.5
15 | GUUCCGUUGGCGUAAUAGUACCGCGUUUCCCUACUACGGAGAAGACUGCGGGUUCGAGUCCCGUACGGAACG | 0.566
16 | GUUCCGUUGGCGUAAUAGUAACGCGUCUCCCUCCUCAGGAGAAGACUGCGGGUUCGAGUCCCGUACGGAACG | 0.558
17 | GUUCCGUUGGCGUAAUAGUACCGCGUCUCCCUCCUAAGGAGAAGACUGCGGGAUCGAGUCCCGUACGGAACG | ≤ 0.5
18 | GUUCCGUUGGCGUAAUAGUAACGCGUCUCCCUCCUACGGAGAAGACUGCGGCUUCCAGUACCGAACGGAACG | ≤ 0.5
19 | GUUCCGUUGGCGUAAUAGUAACGCGUCUCCCUCCUAAGGAGUAGACUGCGGGUUCGUGUCGCGUACGGAACG | 0.591

Row | Variant | yeast fitness
20 | GUUCCGUUGGCGUAAUAGUAACGCGUCUCCCUCCUAAGGUGAAGACUACGGGUUCGAGUCCCGUACGGAACG | ≤ 0.5
21 | GUUCCGUUGGCGUAAUAGUAACGCGUCUCCCUCCUUAGGAGAAGACUGUGGGUUCGAGUCCUGUACGGAACG | ≤ 0.5
22 | GUUCCGUUGGCGUAAUAGUGACGCGUCUCCUUCCCAAGGAGAAGACUGCGGGUUCGGGUCCCGUACGGAACG | 0.573
23 | GUUCCGUUGGCGUAAUAGUGACGCGUCACCCUCCAAAGGAGAAGACUGCGGGUUCGAGUCCCGUACGGAACG | 0.561
24 | GUUCCGUUGGCGUAAUAGUAACGCGUCUCCCUCCUAAGGAGAAGCCUGCGGGUUCGAGUCCCCUAUGGAACG | ≤ 0.5
25 | GUUCCGUUGGCGUAAUAGUAACGCGUCUCCCUCCUCUGGAGACGAUUGGAGGUUCGAGUCCCGUACGGAACG | 0.59
26 | GUUCCGUUGGCGUAAUAGUAACGAGUCUCUCUCCUAAGGAAAAGCCUGCGGGUUCGACUCCCGUACGGAACG | ≤ 0.5
27 | GUUCCGUUGGCGUAAUAGUAAAGCGUCUCCCUCCUAAGGAGAAGUCUGCGGGUUCGAGUCCCGUACGGAUCG | ≤ 0.5
28 | GUUCCGUUGGCGUAAUAGUAAUGCGUCUCCCUCCUAAGGAGAAGGUUGCGGGUUCGAGUCCCGUACGGAACG | 0.538
29 | GUUCCGUUGGCGUAAUAGUGACGCGUCUCCCUCAUAAGGGGAAGACUGCGGGUUCGAGUCCCGUAUGGAACG | ≤ 0.5
30 | GUUCCGUUGGCGUAAUAGUAACGCGUCUCCCUCCUAAGGAGAGGGCUACGGGUUCGAGUCCGGUACGGAACG | ≤ 0.5
31 | GUUCCGUUGGCGUAAUAGUGACGCGUCUCCCUCCUAAGGAGUAGACUGCGGGUUCGAGUCCCGUACGGAACG | 0.644
32 | GUUCCGUUGGCGUAAUAGUACCGCGUCUCCCCCCUAAGGAGAAGACUGCGGGUUCGAGUCCCGUACGGAACG | ≤ 0.5
33 | GUUCCGUUGGCGUAAUAGUGACGCGUGUCCCUCCUCAGGAGAAGACUGCGGGAUCGAGUCCCGUACGGAACG | 0.639
34 | GUUCCGUUGGCGUAAUAGUAAUGCGUCUACCUCCUGAGGAGAAGUCUGCGGGUUCGAGUCCCGUACGGAACG | ≤ 0.5
35 | GUUCCGUUGGCGUAAUAGUAAAGCGUCUCCCUCCUAAGGAGAAGUCUGCGGGUUCGAGUCCCGUAUGGAACG | ≤ 0.5
36 | GUUCCGUUGGCGUAAUAGUACCGCGUCUGCCUCCUAAGGAGAAGACUGCGGGUUCGAGUCCCGUACGGAACG | 0.626
37 | GUUCCGUUGGCGUAAUAGUAACGCGUCUCCCUCCUAAGGUGCAGACUGAGGGUUCGAGUCCCGUAAGGAACG | ≤ 0.5
